System: MS2 coat protein
Test: apparent Kd, MS2 coat protein; higher = weaker binding; RNA-MaP array; FMN 200 µM where present
How it was run: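 On Illumina sequencing-chip clusters, designs were transcribed by stalled E. coli RNA polymerase and titrated with SNAP-549-labelled MS2 coat protein (0.7 or 1.5 nM, doubling to 3 µM), without and then with constant ligand, in 100 mM Tris-HCl pH 7.5, 80 mM KCl, 4 mM MgCl2, BSA, DTT, yeast tRNA and Tween-20. Apparent Kd is the median of filtered per-cluster curve fits to green signal normalised to red-channel RNA signal and control-cluster median Fmax.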

[1] = designed as: OFF switch for flavin mononucleotide, no ligand
[2] = ligand present: flavin mononucleotide, designed as: OFF switch for flavin mononucleotide
[3] = designed as: ON switch for flavin mononucleotide, no ligand
[4] = ligand present: flavin mononucleotide, designed as: ON switch for flavin mononucleotide

GAUCGGUGAGGAUAUACAUUUUAGCUCCUCGUAAAGCCAUGACAUGAGGAUCACCCAUGUAGAAGGUAUUGUGU
apparent Kd [1]: 22.3 nM | apparent Kd [2]: 20 nM

GCUAUGUCAGGAUAUUGAUCGUGAUCGGAAAUGAUCGUGAUCGAGAAGGGACAUGAGGAUCACCCAUGUGUAGU
apparent Kd [1]: 166 nM | apparent Kd [2]: 492 nM

GCAGGUUAAGUCAGGAUAUACCUAUGGAUACAUAGGUAGAAGGGACAUGAGGAUCACCCAUGUGCCUCACCUGC
apparent Kd [1]: 18.3 nM | apparent Kd [2]: 63.1 nM

CCAUGUUAGCAGGAUAUGCAAUUAUUCUUUUAAGCAGAAGGGCUUACAUGAGGAUCACCCAUGUAACAUUUCAU
apparent Kd [1]: 17.3 nM | apparent Kd [2]: 85.4 nM

CAGUACUGAGGAUAUACAUGAGGAUCACCCAUGUGUUCCAGCUAGGAAACUAGCAAAGGUAGAAGGCAGUACUG
apparent Kd [1]: 23.8 nM | apparent Kd [2]: 521 nM

AAGAGGCUAGGAUAUACAUGAGGAUCACCCAUGUGAGGGCACGGCCGGCGCGUGGCCGGUAGAAGGAGUCAAAA
apparent Kd [1]: 21.3 nM | apparent Kd [2]: 22.6 nM

GAGUUGAACGAGAAGGCCACUACAUGAGGAUCACCCAUGUCGUAGAGUAUUGGAGGAUAUCGAUAGGCGUCUCAUGAGGACAUA
apparent Kd [1]: 25.1 nM | apparent Kd [2]: 13.4 nM

GUCAGCUCGUGAGGAUAUACAACACUGCUUCGGCAGUGUAUUAAGAUGACAUGAGGAUCACCCAUGUAGAAGGCACGAGCUGAU
apparent Kd [1]: 5.78 nM | apparent Kd [2]: 21 nM

GGAAAACAUGAGGAUCACCCAUGUGAGGAUAUCGAUGUCCAAAAAAAGGUGCGGGACUCGAGAAGGCACUUGGA
apparent Kd [1]: 55.6 nM | apparent Kd [2]: 47 nM

GGCUGUUUAGGAUAUACAUGAGGAUCACCCAUGUCGUUUAAUACAGACGGAUCCAACUGUAGAAGGAGAUGCCG
apparent Kd [1]: 102 nM | apparent Kd [2]: 79.7 nM

GUUGCUUUCCGAGGAUAUUCAGGGCGUGGCUAUACAUGAGGAUCACCCAUGUGGCGGAAGCCUAGGGAGAAGGCGGGCUGCUUC
apparent Kd [3]: 18.4 nM | apparent Kd [4]: 16.3 nM

GCGGCUAAUGCAGGAUAUCGGCGCGUGUAGCGCCGAGAAGGGCACAUGAGGAUCACCCAUGUGAUCAAUCAAUGUUAAUGCCGC
apparent Kd [1]: 8.68 nM | apparent Kd [2]: 45.6 nM

AUUAUGUAAGGAUAUCUUACAUGUGACUUCGGUCACUGUUAAGAGAAGGUACAUGAGGAUCACCCAUGUAUAAC
apparent Kd [1]: 19.6 nM | apparent Kd [2]: 22.4 nM

GAUCAACAUGAGGAUCACCCAUGUGAGGAUAUGAUACUAUGUACUUCGGUACAUAGUAUCAGAAGGCACAUUGA
apparent Kd [1]: 87.2 nM | apparent Kd [2]: 367 nM

GUGUUGUCAGGAUAUCUUACAUAACAAUCGUUGUUACCAUUGGAGAAGGGACAUGAGGAUCACCCAUGUUAUCC
apparent Kd [1]: 24.1 nM | apparent Kd [2]: 26.3 nM

AGCUACGUUUCGUAGCAGUGUCAUCGAGAAGGCUCAGAUACAUGAGGAUCACCCAUGUUAACAUGGGAGGAUAUCGAUGAUACA
apparent Kd [3]: 65.3 nM | apparent Kd [4]: 8.4 nM

ACAUGAGGAUCACCCAUGUAUUUGUAGGAUAUACUCUAUUGUUUAUUACUCUAGUUAAUAUGUUUGUAGAAGGACAUUACAUGA
apparent Kd [1]: 7.94 nM | apparent Kd [2]: 10.8 nM

AUUAUUAAGUUAGGAUAUAGUAAAAUAAUUUAAUUAGAAGGAGCUCACAUGAGGAUCACCCAUGUAAGAGGAUCACCCAUGUAU
apparent Kd [1]: 22.3 nM | apparent Kd [2]: 16.5 nM

CCUCGACAUGAGGAUCACCCAUGUCAGGAUAUUGUGUUUUGGGUUUUUUACCUUUAGGCAAGAAGGGAUGUGUG
apparent Kd [1]: 16.4 nM | apparent Kd [2]: 24.1 nM

CUGAUGUCAGGAUAUCGGUGGCUCACUUGUGUGUGCCAGACCGAGAAGGGACAUGAGGAUCACCCAUGUUUUUA
apparent Kd [1]: 86.1 nM | apparent Kd [2]: 370 nM

UCAUCAGCGGGCGGGUCGGUUGGACAUGAGGAUCACCCAUGUAGAAGGACCGGUGGACUCCGGCGGUAGGAUAUACAUUUGGUG
apparent Kd [1]: 16.1 nM | apparent Kd [2]: 26.3 nM

AUGUUUAAUGCAGGAUAUGAUUAACAUGAGGAUCACCCAUGUGGUGUUGUGAGUAAGGAGAGUGAUCAGAAGGGCAUUUUUUUU
apparent Kd [3]: 592 nM | apparent Kd [4]: 540 nM

GAUCCUUCUGUUAGGAUAUGCUACGGGCUUCCGCAGCAGAAGGAACAUGAGGAUCACCCAUGUCAAAUAAAAUC
apparent Kd [1]: 37.1 nM | apparent Kd [2]: 168 nM

GUACUGAAGCCUUGCUUUAGUCGUACAUGAGGAUCACCCAUGUAGGAUAUGGUAGGCUUUGCUUACUAGAAGGAUAGAGUGAUC
apparent Kd [1]: 56.1 nM | apparent Kd [2]: 34 nM

AAGUACCGGUGAGGAUAUUUUUAAUAGAACUUUAUGAUAUACAUGAGGAUCACCCAUGUUACUUUAAAGAAGGCAUCGGAUUAA
apparent Kd [1]: 18 nM | apparent Kd [2]: 14.8 nM

CUUCGACAUGAGGAUCACCCAUGUCAGGAUAUUGUUUAUCUGGUGUUGUCCAGAUAUGCAAGAAGGGAUGUGUG
apparent Kd [1]: 38.4 nM | apparent Kd [2]: 38.1 nM

CGAUACAUGAGGGUCUCCCAUGACAUGAGGAUCACCCAUGUGCAGGAUAUACGUGUGAUGGUAUAGUAGAAGGGCAGUCUAUGU
apparent Kd [1]: 70.6 nM | apparent Kd [2]: 99.9 nM

UCGUAUAAGGGCAUUACACAUGAGGAUCACCCAUGUACGUUAGAGGAUAUGCAUUUCAGUCGAACGUAGAAGGCUAGAGAAGGG
apparent Kd [1]: 117 nM | apparent Kd [2]: 100 nM

UGGUCAUCAUCAGGAUAUUAACGUGGGCUACUUUAAGAAGGGAUAGUGGGAGAGGAUGUGAAACAUGAGGAUCACCCAUGUUGU
apparent Kd [3]: 15.7 nM | apparent Kd [4]: 12.3 nM

AGUAUGAGAGGAUAUACUAAUAAACAUGGAAACAUGAAGGGACAUGAGGAUCACCCAUGUAGAAGGCUCGUACA
apparent Kd [1]: 55.6 nM | apparent Kd [2]: 177 nM

CCGGGUUAUGUUAGGAUAUGUAGGCCGCAACCGGAACAGAAGGGACAUGAGGAUCACCCAUGUGAUAUUCCCGG
apparent Kd [1]: 23.3 nM | apparent Kd [2]: 30.8 nM

UUGUUCUGAGGAUAUACAUGAGGAUCACCCAUGUGUUUCUGCUUGGUGUCUUGCGUAUGUAGAAGGCUGUUCUC
apparent Kd [1]: 36.5 nM | apparent Kd [2]: 36.3 nM

GCAGUGCGAGGAUAUACAUGAGGAUCACCCAUGUGAGAAUAAGAAGUGAGGAAGAAAAGUAGAAGGCGCGUUGG
apparent Kd [1]: 52.4 nM | apparent Kd [2]: 155 nM

AGCUAGUCAGGAUAUACGAACAUGUCGAAAGACGUGAGGGAACAUGAGGAUCACCCAUGUAGAAGGGACUAGCA
apparent Kd [1]: 30.6 nM | apparent Kd [2]: 36.2 nM

AAAAUCUAUAGAGGAUAUCGUUUUUAAAGAAAAUGAGAAGGCUAACAAUCAUGAGGACAUGAGGAUCACCCAUGUUGUGACCAU
apparent Kd [3]: 19.6 nM | apparent Kd [4]: 10.2 nM

CUUUCGUUAGCAGGAUAUGGACAGGCCUGUCCGUAUUGAGUCAGUAACAUGAGGAUCACCCAUGUCCAGAAGGGCUCGAAGGGA
apparent Kd [1]: 14.1 nM | apparent Kd [2]: 46.6 nM

UUUGCAUUCCGAGGAUAUUCAGAUAAUAACUACACAUGAGGAUCACCCAUGUGGCGAUAGCCUAGGGAGAAGGCGGUUUGCUUU
apparent Kd [3]: 19.7 nM | apparent Kd [4]: 20.9 nM

Source: the EternaBench riboswitch data
